Experimental data: ChEMBL document CHEMBL1127450, “Synthesis and antiviral activity evaluation of some aminoadamantane derivatives” (1994)
Values after ≈ are worked out from the molar mass of the structure shown.

What was measured:
Format in all cases: functional
HeLa [1] = experiment: tested for minimum inhibitory concentration required to cause a microscopically detectable alteration of normal cell morphology by 50% on HeLa cell line; conditions: Homo sapiens
Procedure, shortened: (§1)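 HeLa (human epithelial), MDCK (Madin-Darby canine kidney) or Vero (African green monkey kidney) cells were scored by microscopy. The value is the minimum concentration that causes a detectable alteration of normal cell morphology. Values are averages of at least two separate experiments.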

HeLa [2] = experiment: tested for minimum inhibitory concentration required to reduce virus-induced cytopathicity by 50% on HeLa cell line infected with polio 1 virus; conditions: Homo sapiens
Procedure, shortened: (§2)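 HeLa (human epithelial), MDCK (Madin-Darby canine kidney) or Vero (African green monkey kidney) cells were infected with the stated virus. The value is the concentration that reduces virus-induced cytopathicity by 50%. Values are averages of at least two separate experiments.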

Vero [3] = experiment: tested for minimum inhibitory concentration required to reduce virus-induced cytopathicity by 50% on vero cell line infected with sindbis virus; conditions: Chlorocebus sabaeus; procedure, shortened: as §2
Vero [4] = experiment: tested for minimum inhibitory concentration required to reduce virus-induced cytopathicity by 50% on vero cell line infected with coxsackie B4 virus; conditions: Chlorocebus sabaeus; procedure, shortened: as §2
Vero [5] = experiment: tested for minimum inhibitory concentration required to reduce virus-induced cytopathicity by 50% on vero cell line infected with semliki forest virus; conditions: Chlorocebus sabaeus; procedure, shortened: as §2
HEF [6] = experiment: tested for minimum inhibitory concentration required to cause a microscopically detectable alteration of normal cell morphology by 50% on HEF cell line; conditions: Homo sapiens
Procedure, shortened: (§3)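 Human embryonic skin-muscle fibroblasts (HEF) were used. The value is the minimum concentration that causes a microscopically detectable alteration of normal cell morphology. Values are averages of at least two separate experiments.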

Vero [7] = experiment: tested for minimum inhibitory concentration required to cause a microscopically detectable alteration of normal cell morphology by 50% on vero cell line; conditions: Chlorocebus sabaeus; procedure, shortened: as §1
Vero [8] = experiment: Tested for minimum inhibitory concentration required to reduce virus-induced cytopathicity by 50% on vero cell line infected with parainfluenza 3 virus; conditions: Chlorocebus sabaeus; procedure, shortened: as §2
HeLa [9] = experiment: Tested for minimum inhibitory concentration required to reduce virus-induced cytopathicity by 50% on HeLa cell line infected with RSV virus; conditions: Homo sapiens; procedure, shortened: as §2
HEF [10] = experiment: tested for minimum inhibitory concentration required to reduce virus-induced cytopathicity by 50% on HEF cell line infected with vesicular stomatitis virus; conditions: Homo sapiens
Procedure, shortened: (§4)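 Human embryonic skin-muscle fibroblasts (HEF) were infected with the stated virus. The value is the concentration that reduces virus-induced cytopathicity by 50%. Values are averages of at least two separate experiments.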

CCRF-CEM [11] = experiment: tested for minimum inhibitory concentration required to reduce virus-induced cytopathicity by 50% was evaluated on CEM cell line infected with HIV-1 virus; conditions: Homo sapiens
HEF [12] = experiment: tested for minimum inhibitory concentration required to reduce […] by 50% on HEF cell line; conditions: Homo sapiens
Procedure, shortened: (§5)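 Human embryonic lung fibroblasts (HEF) were used for cell proliferation. The value is the concentration that reduces cell proliferation by 50%. Values are averages of at least two separate experiments.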

CCRF-CEM [13] = experiment: tested for minimum inhibitory concentration required to reduce virus-induced cytopathicity by 50% on CEM cell line infected with HIV-2 virus; conditions: Homo sapiens
MDCK [14] = experiment: tested for minimum inhibitory concentration required to cause a microscopically detectable alteration of normal cell morphology by 50% on MDCK cell line; conditions: Canis lupus familiaris; procedure, shortened: as §1
HEF [15] = experiment: tested for minimum inhibitory concentration required to reduce virus-induced cytopathicity by 50% on HEF cell line infected with HSV-2 virus; conditions: Homo sapiens; procedure, shortened: as §4
HEF [16] = experiment: Tested for minimum inhibitory concentration required to reduce virus-induced cytopathicity by 50% on HEF cell line infected with thymidine kinase-deficient herpes simplex virus type 1 (TK-HSV-1); conditions: Homo sapiens; procedure, shortened: as §4
MDCK [17] = experiment: Tested for minimum inhibitory concentration required to reduce virus-induced cytopathicity by 50% on MDCK cell line infected with influenza A virus; conditions: Canis lupus familiaris; procedure, shortened: as §2
HEF [18] = experiment: tested for minimum inhibitory concentration required to reduce virus-induced cytopathicity by 50% on HEF cell line infected with vaccinia virus; conditions: Homo sapiens; procedure, shortened: as §4
MDCK [19] = experiment: Tested for minimum inhibitory concentration required to reduce virus-induced cytopathicity by 50% on MDCK cell line infected with influenza B virus; conditions: Canis lupus familiaris; procedure, shortened: as §2
HEF [20] = experiment: Tested for minimum inhibitory concentration required to reduce virus-induced cytopathicity by 50% on HEF cell line infected with HSV-1 virus; conditions: Homo sapiens; procedure, shortened: as §4
CCRF-CEM [21] = experiment: tested for minimum inhibitory concentration required to reduce virus-induced cell viability by 50% on CEM cell line; conditions: Homo sapiens
Vero [22] = experiment: tested for minimum inhibitory concentration required to reduce virus-induced cytopathicity by 50% on vero cell line infected with Reo 1 virus; conditions: Chlorocebus sabaeus; procedure, shortened: as §2
HeLa [23] = experiment: Tested for minimum inhibitory concentration required to cause a microscopically detectable alteration of normal cell morphology by 50% on HeLa cell line; conditions: Homo sapiens; procedure, shortened: as §1
HeLa [24] = experiment: Tested for minimum inhibitory concentration required to reduce virus-induced cytopathicity by 50% on HeLa cell line infected with polio 1 virus; conditions: Homo sapiens; procedure, shortened: as §2
HEF [25] = experiment: Tested for minimum inhibitory concentration required to reduce virus-induced cytopathicity by 50% on HEF cell line infected with HSV-2 virus; conditions: Homo sapiens; procedure, shortened: as §4
CCRF-CEM [26] = experiment: Tested for minimum inhibitory concentration required to reduce virus-induced cytopathicity by 50% on CEM cell line infected with HIV-2 virus; conditions: Homo sapiens
HEF [27] = experiment: Tested for minimum inhibitory concentration required to reduce virus-induced cytopathicity by 50% on HEF cell line infected with vaccinia virus; conditions: Homo sapiens; procedure, shortened: as §4
CCRF-CEM [28] = experiment: Tested for minimum inhibitory concentration required to reduce virus-induced cytopathicity by 50% was evaluated on CEM cell line infected with HIV-1 virus; conditions: Homo sapiens
CCRF-CEM [29] = experiment: Tested for minimum inhibitory concentration required to reduce virus-induced cell viability by 50% on CEM cell line; conditions: Homo sapiens
Vero [30] = experiment: Tested for minimum inhibitory concentration required to reduce virus-induced cytopathicity by 50% on vero cell line infected with sindbis virus; conditions: Chlorocebus sabaeus; procedure, shortened: as §2
MDCK [31] = experiment: Tested for minimum inhibitory concentration required to cause a microscopically detectable alteration of normal cell morphology by 50% on MDCK cell line; conditions: Canis lupus familiaris; procedure, shortened: as §1
Vero [32] = experiment: Tested for minimum inhibitory concentration required to cause a microscopically detectable alteration of normal cell morphology by 50% on vero cell line; conditions: Chlorocebus sabaeus; procedure, shortened: as §1
HEF [33] = experiment: Tested for minimum inhibitory concentration required to reduce virus-induced cytopathicity by 50% on HEF cell line infected with vesicular stomatitis virus; conditions: Homo sapiens; procedure, shortened: as §4
HEF [34] = experiment: Tested for minimum inhibitory concentration required to cause a microscopically detectable alteration of normal cell morphology by 50% on HEF cell line; conditions: Homo sapiens; procedure, shortened: as §3
Vero [35] = experiment: Tested for minimum inhibitory concentration required to reduce virus-induced cytopathicity by 50% on vero cell line infected with coxsackie B4 virus; conditions: Chlorocebus sabaeus; procedure, shortened: as §2
HEF [36] = experiment: Tested for minimum inhibitory concentration required to reduce […] by 50% on HEF cell line; conditions: Homo sapiens; procedure, shortened: as §5
Vero [37] = experiment: Tested for minimum inhibitory concentration required to reduce virus-induced cytopathicity by 50% on vero cell line infected with semliki forest; conditions: Chlorocebus sabaeus; procedure, shortened: as §2
Vero [38] = experiment: Tested for minimum inhibitory concentration required to reduce virus-induced cytopathicity by 50% on vero cell line infected with Reo 1 virus; conditions: Chlorocebus sabaeus; procedure, shortened: as §2
CCRF-CEM [39] = experiment: Tested for minimum inhibitory concentration required to reduce virus-induced cell viability by 50% on CEM cell line.; conditions: Homo sapiens
Vero [40] = experiment: Tested for minimum inhibitory concentration required to reduce virus-induced cytopathicity by 50% on vero cell line infected with semliki forest virus; conditions: Chlorocebus sabaeus; procedure, shortened: as §2
Vero [41] = experiment: Tested for minimum inhibitory concentration required to cause a microscopically detectable alteration of normal cell morphology by 50% on Vero cell line; conditions: Chlorocebus sabaeus; procedure, shortened: as §1

Row | Structure (SMILES) | MIC50 (Vero [8]) | MIC50 (HeLa [9]) | MIC50 (HEF [16]) | MIC50 (MDCK [17]) | MIC50 (MDCK [19]) | MIC50 (HEF [20]) | MIC50 (HeLa [23]) | MIC50 (HeLa [24]) | MIC50 (HEF [25]) | MIC50 (CCRF-CEM [26]) | MIC50 (HEF [27]) | MIC50 (CCRF-CEM [28]) | MIC50 (CCRF-CEM [29]) | MIC50 (Vero [30]) | MIC50 (MDCK [31]) | MIC50 (HEF [33]) | MIC50 (HEF [34]) | MIC50 (Vero [35]) | MIC50 (HEF [36]) | MIC50 (Vero [38]) | also measured
1 | C1CN(CC2CC2)C2(C1)C1CC3CC(C1)CC2C3 (stereo not drawn) | > 400 µg/mL | ≥ 150 µg/mL | ≥ 400 µg/mL | ≥ 40 µg/mL | > 100 µg/mL | 300 µg/mL (≈ 1220 µM) |  |  |  |  |  |  |  |  |  |  |  |  |  |  | MIC50 (HeLa [1]): > 400 µg/mL; MIC50 (HeLa [2]): > 400 µg/mL; MIC50 (Vero [3]): > 400 µg/mL; MIC50 (Vero [4]): > 400 µg/mL; MIC50 (Vero [5]): > 400 µg/mL; MIC50 (HEF [6]): > 400 µg/mL; MIC50 (Vero [7]): > 400 µg/mL; MIC50 (HEF [10]): 150 µg/mL (≈ 611 µM); MIC50 (CCRF-CEM [11]): > 200 µg/mL; MIC50 (HEF [12]): > 200 µg/mL; MIC50 (CCRF-CEM [13]): > 200 µg/mL; MIC50 (MDCK [14]): 100 µg/mL (≈ 407 µM); MIC50 (HEF [15]): > 400 µg/mL; MIC50 (HEF [18]): 100 µg/mL (≈ 407 µM); MIC50 (CCRF-CEM [21]): > 200 µg/mL; MIC50 (Vero [22]): > 400 µg/mL
2 | NCC1CC12C1CC3CC(C1)CC2C3 (stereo not drawn) | > 20 µg/mL | ≥ 15 µg/mL | > 20 µg/mL | 0.8 µg/mL (≈ 4.18 µM) | > 20 µg/mL | > 20 µg/mL | 20 µg/mL (≈ 105 µM) | > 10 µg/mL | > 20 µg/mL | > 8 µg/mL | > 20 µg/mL | > 8 µg/mL | 14 µg/mL (≈ 73.2 µM) | > 20 µg/mL | 20 µg/mL (≈ 105 µM) | > 20 µg/mL | 40 µg/mL (≈ 209 µM) | > 20 µg/mL | 28 µg/mL (≈ 146 µM) | > 20 µg/mL | MIC50 (Vero [32]): 40 µg/mL (≈ 209 µM); MIC50 (Vero [37]): > 20 µg/mL
3 | O=C(Nc1ccc(Cl)cc1)N1CCCC12C1CC3CC(C1)CC2C3 (stereo not drawn) | > 70 µg/mL | > 20 µg/mL | > 20 µg/mL | 2.4 µg/mL (≈ 6.96 µM) | > 20 µg/mL | > 20 µg/mL | 100 µg/mL (≈ 290 µM) | > 70 µg/mL | > 20 µg/mL | > 1.6 µg/mL | > 20 µg/mL | > 1.6 µg/mL |  | > 70 µg/mL | 20 µg/mL (≈ 58 µM) | > 20 µg/mL | 40 µg/mL (≈ 116 µM) | > 70 µg/mL | 150 µg/mL (≈ 435 µM) | > 70 µg/mL | MIC50 (CCRF-CEM [39]): 3.4 µg/mL (≈ 9.86 µM); MIC50 (Vero [40]): > 70 µg/mL; MIC50 (Vero [32]): 100 µg/mL (≈ 290 µM)
4 | CNC1CC12C1CC3CC(C1)CC2C3 (stereo not drawn) | > 70 µg/mL | > 150 µg/mL | > 40 µg/mL | 1.2 µg/mL (≈ 6.27 µM) | > 100 µg/mL | > 70 µg/mL | 200 µg/mL (≈ 1050 µM) | > 100 µg/mL | > 70 µg/mL | > 8 µg/mL | > 70 µg/mL | > 8 µg/mL | 75 µg/mL (≈ 392 µM) | > 70 µg/mL | 100 µg/mL (≈ 523 µM) | > 40 µg/mL | 100 µg/mL (≈ 523 µM) | > 70 µg/mL | 90 µg/mL (≈ 470 µM) | > 70 µg/mL | MIC50 (Vero [40]): > 70 µg/mL; MIC50 (Vero [41]): 100 µg/mL (≈ 523 µM)
